Test results as given in ChEMBL document CHEMBL1144010, “Synthesis and in vitro opioid receptor functional antagonism of analogues of the selective kappa opioid receptor antagonist (3R)-7-hydroxy-N-((1S)-1-{[(3R,4R)-4-(3-hydroxyphenyl)-3,4-dimethyl-1-piperidinyl]methyl}-2-methylpropyl)-1,2,3,4-tetrahydro-3-isoquinolinecarboxamide (JDTic)” (J Med Chem, 2008).

Legend:
[1] = target: Kappa-type opioid receptor (Homo sapiens) (UniProt P41145); assay: Antagonist activity at human cloned kappa opioid receptor expressed in CHO cells assessed as inhibition of U69593-stimulated [35S]GTP-gamma-S binding; type: functional, cell-based
In short: (§1)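 Agonist concentration-response curves for stimulated [35S]GTPγS binding are run with and without a single concentration of test compound. Ke = [L]/(DR−1), where DR is the ratio of agonist EC50 with and without compound.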

[2] = target: Delta-type opioid receptor (Homo sapiens) (UniProt P41143); assay: Antagonist activity at human cloned delta opioid receptor expressed in CHO cells assessed as inhibition of DPDPE-stimulated [35S]GTP-gamma-S binding; type: functional, cell-based; in short: as §1
[3] = target: Mu-type opioid receptor (Homo sapiens) (UniProt P35372); assay: Antagonist activity at human cloned mu opioid receptor expressed in CHO cells assessed as inhibition of DAMGO-stimulated [35S]GTPgammaS binding; type: functional, cell-based; in short: as §1
CHO [4] = assay: Selectivity for human cloned kappa opioid receptor over human cloned delta opioid receptor expressed in CHO cells; type: cell-based
CHO [5] = assay: Selectivity for human cloned kappa opioid receptor over human cloned mu opioid receptor expressed in CHO cells; type: cell-based

Sequence of Mu-type opioid receptor (Homo sapiens) (P35372 whole entry): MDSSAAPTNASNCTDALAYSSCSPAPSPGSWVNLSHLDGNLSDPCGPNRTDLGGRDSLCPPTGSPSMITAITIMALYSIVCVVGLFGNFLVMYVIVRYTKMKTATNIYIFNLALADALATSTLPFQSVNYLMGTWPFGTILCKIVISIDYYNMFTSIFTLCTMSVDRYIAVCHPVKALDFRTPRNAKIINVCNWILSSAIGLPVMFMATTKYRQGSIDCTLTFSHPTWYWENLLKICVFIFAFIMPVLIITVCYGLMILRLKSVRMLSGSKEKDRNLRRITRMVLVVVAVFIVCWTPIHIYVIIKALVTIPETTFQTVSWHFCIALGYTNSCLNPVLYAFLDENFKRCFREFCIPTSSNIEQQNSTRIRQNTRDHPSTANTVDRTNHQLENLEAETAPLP
Sequence of Delta-type opioid receptor (Homo sapiens) (P41143 whole entry): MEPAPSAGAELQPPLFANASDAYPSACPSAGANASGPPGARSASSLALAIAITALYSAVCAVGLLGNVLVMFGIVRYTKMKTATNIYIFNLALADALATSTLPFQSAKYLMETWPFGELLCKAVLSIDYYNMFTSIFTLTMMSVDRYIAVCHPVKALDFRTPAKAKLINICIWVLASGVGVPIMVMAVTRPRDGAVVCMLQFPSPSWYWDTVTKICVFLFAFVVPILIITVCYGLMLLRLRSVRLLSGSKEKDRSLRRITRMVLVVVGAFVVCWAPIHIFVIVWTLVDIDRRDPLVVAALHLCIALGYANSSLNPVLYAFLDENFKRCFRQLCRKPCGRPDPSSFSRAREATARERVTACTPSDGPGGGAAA
Sequence of Kappa-type opioid receptor (Homo sapiens) (P41145 whole entry): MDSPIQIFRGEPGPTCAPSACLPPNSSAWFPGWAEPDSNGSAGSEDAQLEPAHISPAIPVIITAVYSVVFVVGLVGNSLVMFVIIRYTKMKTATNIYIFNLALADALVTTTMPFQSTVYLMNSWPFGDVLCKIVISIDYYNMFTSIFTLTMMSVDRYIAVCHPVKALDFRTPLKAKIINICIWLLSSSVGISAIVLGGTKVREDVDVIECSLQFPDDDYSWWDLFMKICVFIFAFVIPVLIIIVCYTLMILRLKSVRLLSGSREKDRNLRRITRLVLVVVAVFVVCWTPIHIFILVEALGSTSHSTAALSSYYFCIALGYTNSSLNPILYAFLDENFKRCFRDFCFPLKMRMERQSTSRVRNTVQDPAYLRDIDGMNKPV

Structure (SMILES)	Ke [1]	Ke [2]	Ke [3]	Ratio Ke (CHO [4])	Ratio Ke (CHO [5])
CC(C)[C@@H](CN1CC[C@@](C)(c2cccc(O)c2)[C@@H](C)C1)NC(=O)[C@H]1Cc2ccc(N)cc2CN1	0.2 nM	373 nM	12.6 nM	1860	63
COc1ccc2c(c1)CCN(CC(=O)N[C@H](CN1CC[C@@](C)(c3cccc(O)c3)[C@@H](C)C1)C(C)C)C2	26 nM	76 nM	11.4 nM	3	0.4
COc1ccc2c(c1)CN[C@@H](C(=O)N[C@H](CN1CC[C@@](C)(c3cccc(O)c3)[C@@H](C)C1)C(C)C)C2	0.06 nM	118 nM	51.4 nM	1980	857
COc1ccc2cc(C(=O)N[C@H](CN3CC[C@@](C)(c4cccc(O)c4)[C@@H](C)C3)C(C)C)cnc2c1	11.4 nM	158 nM	19.5 nM	14	1.7
CC(C)[C@@H](CN1CC[C@@](C)(c2cccc(O)c2)[C@@H](C)C1)NC(=O)CN1CCc2cc(O)ccc2C1	3.9 nM	408 nM	21.4 nM	105	5.5
COc1ccc2cc(C(=O)N[C@H](CN3CC[C@@](C)(c4cccc(O)c4)[C@@H](C)C3)C(C)C)[nH]c2c1	10.9 nM	282 nM	13.7 nM	26	1.3
CC(C)[C@@H](CN1CC[C@@](C)(c2cccc(O)c2)[C@@H](C)C1)NC(=O)CN1CCc2ccc(O)cc2C1	23.5 nM	177 nM	9.2 nM	7.5	0.4
CC(C)[C@@H](CN1CC[C@@](C)(c2cccc(O)c2)[C@@H](C)C1)NC(=O)c1cc2ccc(O)cc2[nH]1	34.1 nM	97 nM	23.8 nM	3	0.7
CC(C)CCN(CCN1CC[C@@](C)(c2cccc(O)c2)[C@@H](C)C1)C(=O)[C@H]1Cc2ccc(O)cc2CN1	1.2 nM	9.3 nM	0.5 nM	8	0.4
CC(C)[C@@H](CN1CC[C@@](C)(c2cccc(O)c2)[C@@H](C)C1)NC(=O)c1cnc2cc(O)ccc2c1	9.3 nM	229 nM	48 nM	25	5.2
CC(C)[C@@H](CN1CC[C@@](C)(c2cccc(O)c2)[C@@H](C)C1)NC(=O)c1nc2ccc(O)cc2[nH]1	22.4 nM	290 nM	15.6 nM	13	0.7
CC(C)CN(CCN1CC[C@@](C)(c2cccc(O)c2)[C@@H](C)C1)C(=O)[C@H]1Cc2ccc(O)cc2CN1	1.9 nM	39 nM	1 nM	21	0.5
CC(=O)Nc1ccc2c(c1)CN[C@@H](C(=O)N[C@H](CN1CC[C@@](C)(c3cccc(O)c3)[C@@H](C)C1)C(C)C)C2	1.4 nM	555 nM	11 nM	396	7.9
CC(C)[C@@H](CN1CC[C@@](C)(c2cccc(O)c2)[C@@H](C)C1)NC(=O)[C@H]1Cc2ccc(NS(C)(=O)=O)cc2CN1	4 nM	106 nM	17.7 nM	27	4.4
CC[C@H](C)[C@@H](CN1CC[C@@](C)(c2cccc(O)c2)[C@@H](C)C1)NC(=O)[C@H]1Cc2ccc(O)cc2CN1	0.03 nM	24 nM	3 nM	800	100
CC(C)[C@@H](CN1CC[C@@](C)(c2cccc(O)c2)[C@@H](C)C1)NC(=O)[C@H]1Cc2ccc([N+](=O)[O-])cc2CN1	6.4 nM	65 nM	7.9 nM	10	1.2
CC(C)[C@@H](CN1CC[C@@](C)(c2cccc(O)c2)[C@@H](C)C1)NC(=O)[C@H]1Cc2ccc(O)cc2CN1	–	–	–	3800	1250
COc1ccc2c(c1)CN(CC(=O)N[C@H](CN1CC[C@@](C)(c3cccc(O)c3)[C@@H](C)C1)C(C)C)CC2	16.8 nM	51.7 nM	17.7 nM	3	1
CC(C)[C@@H](CN1CC[C@@](C)(c2cccc(O)c2)[C@@H](C)C1)NC(=O)c1c[nH]c2cc(O)ccc12	4.5 nM	224 nM	4.8 nM	50	1.1
COc1ccc2nc(C(=O)N[C@H](CN3CC[C@@](C)(c4cccc(O)c4)[C@@H](C)C3)C(C)C)[nH]c2c1	28.4 nM	102 nM	8.5 nM	3.6	0.3
CC(C)[C@@H](CN1CC[C@@](C)(c2cccc(O)c2)[C@@H](C)C1)NC(=O)[C@H]1Cc2ccccc2CN1	56 nM	–	–	–	–
